Activity calls are given as the source filed them.
Legend:
NCI-H460 = assay: Tested for cytotoxicity of compound against NCI-H460 (lung)cell line; IA means inactive.; format: functional, cell-based; conditions: Homo sapiens
MCF7 = assay: Tested for cytotoxicity of compound against MCF-7 (breast) cell line; IA means inactive.; format: functional, cell-based; conditions: Homo sapiens
SF-268 = assay: Tested for cytotoxicity of compound against SF-268 (CNS) cell line; IA means inactive.; format: functional, cell-based; conditions: Homo sapiens
Mus musculus [1] = assay: Evaluated in vivo for percent growth delay in mice at 1.00 mg/kg for 7 days by intraperitoneal treatment on AS283 lymphoma cell line; format: functional
[2] = Evaluated in vivo for intraperitoneal score in hallow fiber assay; format: functional
How it was run: (§1)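 NCI hollow fiber preliminary in vivo assay; scores recorded separately for intraperitoneal (ip) and subcutaneous (sc) fiber implantation sites, with an activity criterion applied (Y/N). Procedure detailed in prior work.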

Mus musculus [3] = assay: Evaluated in vivo for percent of tumor weight in treated/control of mice at 1.80 mg/kg for 24 (38) days by intravenous treatment on MDA-MB-435 breast cell line; format: functional; conditions: dose 1.8 mg/kg
Mus musculus [4] = assay: Evaluated in vivo for percent of tumor weight in treated/control of mice at 1.50 mg/kg for 10 days by intraperitoneal treatment on UACC-62 melanoma cell line; format: functional; conditions: dose 1.5 mg/kg
Mus musculus [5] = assay: Evaluated in vivo for percent growth delay in mice at 0.67 mg/kg for 12 days by intraperitoneal treatment on COLO 205 colon cell line; format: functional
[6] = Tested for cytotoxicity (lethal concentration) of compound, activity expressed as MID log LC50; format: functional
How it was run: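 MID is the calculated mean of LC50 concentrations (M) across the cell line panel, where LC50 is the half-lethal concentration. It is reported as a log value.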

Mus musculus [7] = assay: Evaluated in vivo for percent of tumor weight in treated/control of mice at 1.00 mg/kg for 7 days by intraperitoneal treatment on AS283 lymphoma cell line; format: functional
Mus musculus [8] = assay: Evaluated in vivo for toxic deaths of mice at 1.80 mg/kg for 24 (38) days by intravenous treatment on MDA-MB-435 breast […] cell line; format: toxicity, organism-based; set-up: dose 1.8 mg/kg, route intravenous; conditions: 1.8 mg/kg
How it was run: (§2)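 Nude mice carrying subcutaneous human tumor xenografts, tested at NCI Bethesda; compound given on the stated schedule, intraperitoneally (IP) or intravenously (IV). Three dose levels were tested, and the table reports only the optimal one. Toxic deaths are scored per treatment group alongside tumor weight end points.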

[9] = Evaluated in vivo for intraperitoneal + subcutaneous score in hallow fiber assay; format: functional; how it was run: as §1
Mus musculus [10] = assay: Evaluated in vivo for percent of tumor weight in treated/control of mice at 0.67 mg/kg for 12 days by intraperitoneal treatment on COLO 205 colon cell line; format: functional
Mus musculus [11] = assay: Evaluated in vivo for toxic deaths of mice at 1.34 mg/kg for 7 days by intraperitoneal treatment on NCI-H460 non-small cell lung cell line; format: toxicity, organism-based; set-up: dose 1.34 mg/kg, route intraperitoneal; conditions: ip, 168 h; how it was run: as §2
Mus musculus [12] = assay: Evaluated in vivo for percent of tumor weight in treated/control of mice at 0.90 mg/kg for 5 days by intraperitoneal treatment on HCT-15 colon cell line; format: functional; conditions: dose 0.9 mg/kg
Mus musculus [13] = assay: Evaluated in vivo for toxic deaths of mice at 1.00 mg/kg for 7 days by intraperitoneal treatment on AS283 lymphoma cell line; format: toxicity, organism-based; set-up: dose 1 mg/kg, route intraperitoneal; conditions: ip, 168 h; how it was run: as §2
Mus musculus [14] = assay: Evaluated in vivo for percent of tumor weight in treated/control of mice at 0.90 mg/kg for 7 days by intraperitoneal treatment on RXF-393 renal cell line; format: functional; conditions: dose 0.9 mg/kg
Mus musculus [15] = assay: Evaluated in vivo for percent growth delay in mice at 0.90 mg/kg for 7 days by intraperitoneal treatment on RXF-393 renal cell line; format: functional; conditions: dose 0.9 mg/kg
Mus musculus [16] = assay: Evaluated in vivo for toxic deaths of mice at 0.90 mg/kg for 7 days by intraperitoneal treatment on RXF-393 renal cell line; format: toxicity, organism-based; set-up: dose 0.9 mg/kg, route intraperitoneal; conditions: ip, 0.9 mg/kg, 168 h; how it was run: as §2
Mus musculus [17] = assay: Evaluated in vivo for percent growth delay in mice at 1.80 mg/kg for 24 (38) days by intravenous treatment on MDA-MB-435 breast cell line; format: functional; conditions: dose 1.8 mg/kg
Mus musculus [18] = assay: Evaluated in vivo for percent of tumor weight in treated/control of mice at 1.34 mg/kg for 7 days by intraperitoneal treatment on NCI-H460 non-small cell lung cell line; format: functional
Mus musculus [19] = assay: Evaluated in vivo for toxic deaths of mice at 0.90 mg/kg for 5 days by intraperitoneal treatment on HCT-15 colon cell line; format: toxicity, organism-based; set-up: dose 0.9 mg/kg, route intraperitoneal; conditions: ip, 0.9 mg/kg, 120 h; how it was run: as §2
Mus musculus [20] = assay: Evaluated in vivo for percent growth delay in mice at 0.90 mg/kg for 5 days by intraperitoneal treatment on HCT-15 colon cell line; format: functional; conditions: dose 0.9 mg/kg
[21] = Evaluated in vivo for subcutaneous score in hallow fiber assay; format: functional; how it was run: as §1
Mus musculus [22] = assay: Evaluated in vivo for toxic deaths of mice at 1.50 mg/kg for 10 days by intraperitoneal treatment on UACC-62 melanoma cell line; format: toxicity, organism-based; set-up: dose 1.5 mg/kg, route intraperitoneal; conditions: ip, 1.5 mg/kg, 240 h; how it was run: as §2
Mus musculus [23] = assay: Evaluated in vivo for percent growth delay in mice at 1.34 mg/kg for 7 days by intraperitoneal treatment on NCI-H460 non-small cell lung cell line; format: functional
Mus musculus [24] = assay: Evaluated in vivo for toxic deaths of mice at 0.67 mg/kg for 12 days by intraperitoneal treatment on COLO 205 colon cell line; format: toxicity, organism-based; set-up: dose 0.67 mg/kg, route intraperitoneal; conditions: ip, 288 h; how it was run: as §2
Mus musculus [25] = assay: Evaluated in vivo for percent growth delay in mice at 1.50 mg/kg for 10 days by intraperitoneal treatment on UACC-62 melanoma cell line; format: functional; conditions: dose 1.5 mg/kg
Mus musculus [26] = assay: Evaluated in vivo for toxic deaths of mice at 5.60 mg/kg for 24 (38) days by intraperitoneal treatment on MDA-MB-435 breast […] cell line; format: toxicity, organism-based; set-up: dose 5.6 mg/kg, route intraperitoneal; conditions: ip, 5.6 mg/kg; how it was run: as §2
Mus musculus [27] = assay: Evaluated in vivo for percent growth delay in mice at 3.35 mg/kg for 7 days by intraperitoneal treatment on SK-MEL-28 melanoma cell line
Mus musculus [28] = assay: Evaluated in vivo for percent growth delay in mice at 5.60 mg/kg for 7 days by intraperitoneal treatment on AS283 lymphoma cell line; format: functional; conditions: dose 5.6 mg/kg
Mus musculus [29] = assay: Evaluated in vivo for percent growth delay in mice at 3.35 mg/kg for 10 days by intraperitoneal treatment on NCI-H522 non-small cell lung cell line
Mus musculus [30] = assay: Evaluated in vivo for percent growth delay in mice at 5.60 mg/kg for 8 days by intraperitoneal treatment on COLO 205 colon cell line; conditions: dose 5.6 mg/kg
Mus musculus [31] = assay: Evaluated in vivo for toxic deaths of mice at 3.35 mg/kg for 7 days by intraperitoneal treatment on SK-MEL-28 melanoma cell line; conditions: ip, 168 h
Mus musculus [32] = assay: Evaluated in vivo for percent of tumor weight in treated/control of mice 5.60 at mg/kg for 11 days by intraperitoneal treatment on A498 renal cell line
Mus musculus [33] = assay: Evaluated in vivo for percent treated/control of mice at 3.35 mg/kg for 10 days by intraperitoneal treatment on NCI-H522 non-small cell lung cell line
Mus musculus [34] = assay: Evaluated in vivo for percent growth delay in mice at 5.60 mg/kg for 15 days by intraperitoneal treatment on UACC-257 melanoma cell line; conditions: dose 5.6 mg/kg
Mus musculus [35] = assay: Evaluated in vivo for percent of tumor weight in treated/control of mice at 5.60 mg/kg by intraperitoneal treatment; conditions: dose 5.6 mg/kg
Mus musculus [36] = assay: Evaluated in vivo for toxic deaths of mice at 8.40 mg/kg for 8 days by intraperitoneal treatment on UACC-62 melanoma cell line; conditions: ip, 8.4 mg/kg, 192 h
Mus musculus [37] = assay: Evaluated in vivo for percent growth delay in mice at 5.60 mg/kg for 11 days by intraperitoneal treatment on A498 renal cell line; conditions: dose 5.6 mg/kg
Mus musculus [38] = assay: Evaluated in vivo for percent growth delay in mice at 8.40 mg/kg for 8 days by intraperitoneal treatment on UACC-62 melanoma cell line; conditions: dose 8.4 mg/kg
Mus musculus [39] = assay: Evaluated in vivo for toxic deaths of mice at 3.35 mg/kg for 10 days by intraperitoneal treatment on NCI-H522 non-small cell lung cell line; conditions: ip, 240 h
Mus musculus [40] = assay: Evaluated in vivo for percent of tumor weight in treated/control of mice at 3.35 mg/kg for 7 days by intraperitoneal treatment on SK-MEL-28 melanoma cell line
Mus musculus [41] = assay: Evaluated in vivo for toxic deaths of mice at 5.60 mg/kg for 5 days by intraperitoneal treatment on HCT-15 colon cell line; format: toxicity, organism-based; set-up: dose 5.6 mg/kg, route intraperitoneal; conditions: ip, 5.6 mg/kg, 120 h; how it was run: as §2
Mus musculus [42] = assay: Evaluated in vivo for percent of tumor weight in treated/control of mice at 5.60 mg/kg for 8 days by intraperitoneal treatment on COLO 205 colon cell line; conditions: dose 5.6 mg/kg
Mus musculus [43] = assay: Evaluated in vivo for toxic deaths of mice at 5.60 mg/kg for 12 days by intraperitoneal treatment on COLO 205 colon cell line; format: toxicity, organism-based; set-up: dose 5.6 mg/kg, route intraperitoneal; conditions: ip, 5.6 mg/kg, 288 h; how it was run: as §2
Mus musculus [44] = assay: Evaluated in vivo for percent of tumor weight in treated/control of mice at 8.40 mg/kg for 8 days by intraperitoneal treatment on UACC-62 melanoma cell line; conditions: dose 8.4 mg/kg

SMILES: CC(=O)N[C@@H]1[C@H](OCc2ccccc2)OC(CO)C(O)[C@H]1OC(C)C(=O)N[C@H](C)C(=O)N[C@H](CCC(=O)OCCCCNC(=O)c1cccc2cc3ccccc3nc12)C(N)=O (stereo not given in full)
- IA (NCI-H460): inactive
- IA (MCF7): inactive
- IA (SF-268): inactive

SMILES: CC(=O)N[C@@H]1[C@H](OCc2ccccc2)OC(CO)C(O)[C@H]1OC(C)C(=O)N[C@H](C)C(=O)N[C@H](CCC(=O)OCCNc1c2ccccc2nc2cccc([N+](=O)[O-])c12)C(N)=O (stereo not given in full)
- Growth delay (T-C/C) (Mus musculus [1]): 9%
- Score [2]: 12
- Tumor weight (Mus musculus [3]): 60%
- Tumor weight (Mus musculus [4]): 89%
- Growth delay (T-C/C) (Mus musculus [5]): 11%
- MID log LC50 [6]: 6.85 M
- Tumor weight (Mus musculus [7]): 63%
- Toxic deaths (Mus musculus [8]): 2
- Score [9]: 20
- Tumor weight (Mus musculus [10]): 75%
- Toxic deaths (Mus musculus [11]): 1
- Tumor weight (Mus musculus [12]): 79%
- Toxic deaths (Mus musculus [13]): 0
- Tumor weight (Mus musculus [14]): 81%
- Growth delay (T-C/C) (Mus musculus [15]): 32%
- Toxic deaths (Mus musculus [16]): 0
- Growth delay (T-C/C) (Mus musculus [17]): 17%
- Tumor weight (Mus musculus [18]): 54%
- Toxic deaths (Mus musculus [19]): 2
- Growth delay (T-C/C) (Mus musculus [20]): 5%
- Score [21]: 8
- Toxic deaths (Mus musculus [22]): 0
- Growth delay (T-C/C) (Mus musculus [23]): 21%
- Toxic deaths (Mus musculus [24]): 0
- Growth delay (T-C/C) (Mus musculus [25]): 2%

SMILES: CC(=O)N[C@@H]1[C@H](OCc2ccccc2)OC(CO)C(O)[C@H]1OC(C)C(=O)N[C@H](C)C(=O)N[C@H](CCC(=O)OCCCNc1c2ccccc2nc2cccc([N+](=O)[O-])c12)C(N)=O (stereo not given in full)
- Toxic deaths (Mus musculus [26]): 1
- Growth delay (T-C/C) (Mus musculus [27]): -3%
- Score [2]: 2
- Growth delay (T-C/C) (Mus musculus [28]): 16%
- Growth delay (T-C/C) (Mus musculus [29]): 1%
- Growth delay (T-C/C) (Mus musculus [30]): -7%
- Toxic deaths (Mus musculus [31]): 0
- Tumor weight (Mus musculus [32]): 68%
- Tumor weight (Mus musculus [33]): 89%
- MID log LC50 [6]: 5.78 M
- Growth delay (T-C/C) (Mus musculus [34]): 1%
- Score [9]: 4
- Tumor weight (Mus musculus [35]): 60%
- Toxic deaths (Mus musculus [36]): 0
- Growth delay (T-C/C) (Mus musculus [37]): 3%
- Growth delay (T-C/C) (Mus musculus [38]): 107%
- Toxic deaths (Mus musculus [39]): 1
- Tumor weight (Mus musculus [40]): 105%
- Toxic deaths (Mus musculus [41]): 2
- Score [21]: 2
- Tumor weight (Mus musculus [42]): 65%
- Toxic deaths (Mus musculus [43]): 1
- Tumor weight (Mus musculus [44]): 1%

SMILES: CC(=O)N[C@@H]1[C@H](OCc2ccccc2)OC(CO)C(O)[C@H]1OC(C)C(=O)N[C@@H](C(=O)N[C@H](CCC(=O)OCCCNC(=O)c1cccc2cc3ccccc3nc12)C(N)=O)C(C)C (stereo not given in full)
- IA (NCI-H460): inactive
- IA (MCF7): inactive
- IA (SF-268): inactive

SMILES: CC(=O)N[C@@H]1[C@H](OCc2ccccc2)OC(CO)C(O)[C@H]1OCC(=O)N[C@H](C)C(=O)N[C@H](CCC(=O)OCCNC(=O)c1cccc2c(=O)c3ccccc3[nH]c12)C(N)=O (stereo not given in full)
- IA (NCI-H460): inactive
- IA (MCF7): inactive
- IA (SF-268): inactive

SMILES: CC(=O)N[C@@H]1[C@H](OCc2ccccc2)OC(CO)C(O)[C@H]1OC(C)C(=O)N[C@@H](C(=O)N[C@H](CCC(=O)OCCNC(=O)c1cccc2c(=O)c3ccccc3[nH]c12)C(N)=O)C(C)C (stereo not given in full)
- IA (NCI-H460): inactive
- IA (MCF7): inactive
- IA (SF-268): inactive
